Assay [1] addresses Acetylcholinesterase (Homo sapiens, UniProt P22303). The experiment in a line: Inhibition of human serum AChE by Ellman's assay. (In general: In Ellman's method for cholinesterases, released thiocholine reacts with DTNB.)
In assay [2] the target is Acetylcholinesterase (Electrophorus electricus, UniProt O42275). The experiment in a line: Inhibition of electric eel AChE by Ellman's method. The essentials: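 Commercial electric eel enzyme assayed like rat brain AChE: inhibitor, buffer and DTNB preincubated 10 min, acetylthiocholine iodide added, A412 followed each minute over 10 min at 37 °C. Percentage inhibition versus uninhibited activity at varied concentrations; duplicates averaged. Neostigmine reference 25–500 nM.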
Acetylcholinesterase (Electrophorus electricus, UniProt O42275), sequence (O42275 whole entry): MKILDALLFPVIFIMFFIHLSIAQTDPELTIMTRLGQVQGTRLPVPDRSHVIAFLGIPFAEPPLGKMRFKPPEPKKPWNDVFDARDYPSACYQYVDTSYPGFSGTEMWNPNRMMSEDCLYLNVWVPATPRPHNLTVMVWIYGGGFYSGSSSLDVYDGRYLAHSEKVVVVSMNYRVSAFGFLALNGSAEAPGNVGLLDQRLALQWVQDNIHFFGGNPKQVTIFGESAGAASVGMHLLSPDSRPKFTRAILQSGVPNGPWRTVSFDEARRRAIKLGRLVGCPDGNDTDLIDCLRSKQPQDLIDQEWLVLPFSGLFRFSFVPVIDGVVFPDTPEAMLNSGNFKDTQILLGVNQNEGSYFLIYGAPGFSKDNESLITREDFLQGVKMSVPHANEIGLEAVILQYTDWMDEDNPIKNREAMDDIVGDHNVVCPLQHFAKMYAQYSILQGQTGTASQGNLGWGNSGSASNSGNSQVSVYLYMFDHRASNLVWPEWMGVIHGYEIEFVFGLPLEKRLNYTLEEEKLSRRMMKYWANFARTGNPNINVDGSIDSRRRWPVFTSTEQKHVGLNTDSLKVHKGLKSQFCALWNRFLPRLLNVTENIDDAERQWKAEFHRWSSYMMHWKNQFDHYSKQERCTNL

The subject of assay [3] is Rattus norvegicus. The experiment in a line: Antiamnesic effect against scopolamine-induced memory loss in rat assessed as basal latency to reach shock free zone 2 at 0.1 mg/kg, ip. The following applies: route intraperitoneal. Type of assay: functional.
The target in assay [4] is T1, Acetylcholinesterase (Rattus norvegicus, UniProt P37136).
T1 sequence (P37136 whole entry): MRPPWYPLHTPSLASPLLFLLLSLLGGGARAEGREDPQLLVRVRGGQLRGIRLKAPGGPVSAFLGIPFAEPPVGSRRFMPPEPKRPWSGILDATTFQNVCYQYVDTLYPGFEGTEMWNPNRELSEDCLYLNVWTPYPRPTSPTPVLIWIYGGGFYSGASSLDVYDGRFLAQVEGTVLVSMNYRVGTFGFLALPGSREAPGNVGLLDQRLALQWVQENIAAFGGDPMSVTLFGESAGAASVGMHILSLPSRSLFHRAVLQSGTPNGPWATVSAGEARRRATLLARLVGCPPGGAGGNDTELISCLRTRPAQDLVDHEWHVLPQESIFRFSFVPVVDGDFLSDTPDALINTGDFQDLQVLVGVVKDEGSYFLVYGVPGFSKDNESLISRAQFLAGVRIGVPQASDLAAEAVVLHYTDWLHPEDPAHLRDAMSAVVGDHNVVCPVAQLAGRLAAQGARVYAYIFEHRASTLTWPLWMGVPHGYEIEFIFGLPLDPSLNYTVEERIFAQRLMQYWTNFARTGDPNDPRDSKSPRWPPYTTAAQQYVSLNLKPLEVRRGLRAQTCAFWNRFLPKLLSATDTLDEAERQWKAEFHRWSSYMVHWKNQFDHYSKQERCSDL
The experiment in a line: Inhibition of Wistar rat brain homogenate AChE by Ellman's assay. The essentials: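 Enzyme from Wistar rat brain homogenised 5 min in 0.1 M KH2PO4 pH 8; protein by Lowry (BSA standard). Inhibitor preincubated 10 min with enzyme, buffer and DTNB before adding acetylthiocholine iodide (fresh, pH 7 phosphate). A412 read every 1 min for 10 min at 37 °C. Activity as percentage of uninhibited enzyme; duplicates, means reported.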

Assay [5] deals with Rattus norvegicus. The experiment in a line: Antiamnesic activity against scopolamine-induced acquisition memory loss in rat assessed as times of step-down at 0.1 mg/kg, ip by step-down passive avoidance test. The following applies: route intraperitoneal. It counts as functional.
The subject of assay [6] is Rattus norvegicus. The experiment in a line: Antiamnesic activity against scopolamine-induced memory loss in rat assessed as reversal of number of mistakes made in 15 min at 0.1 mg/kg, ip. It counts as functional, organism-based. Set-up: dose 0.1 mg/kg.
For assay [7], the system named is Rattus norvegicus. The experiment in a line: Antiamnesic activity against scopolamine-induced memory loss in rat assessed as basal latency to reach shock free zone 3 at 0.1 mg/kg, ip. Type of assay: functional. The following applies: route intraperitoneal.
Assay [8] concerns Rattus norvegicus. The experiment in a line: Antiamnesic activity against scopolamine-induced memory loss in rat assessed as basal latency to reach shock free zone 1 at 0.1 mg/kg, ip. Type of assay: functional. The following applies: route intraperitoneal.

Activity calls are given as the source filed them. The rule behind the calls is not given here.

Acetylcholinesterase (Homo sapiens, UniProt P22303), sequence (P22303 whole entry): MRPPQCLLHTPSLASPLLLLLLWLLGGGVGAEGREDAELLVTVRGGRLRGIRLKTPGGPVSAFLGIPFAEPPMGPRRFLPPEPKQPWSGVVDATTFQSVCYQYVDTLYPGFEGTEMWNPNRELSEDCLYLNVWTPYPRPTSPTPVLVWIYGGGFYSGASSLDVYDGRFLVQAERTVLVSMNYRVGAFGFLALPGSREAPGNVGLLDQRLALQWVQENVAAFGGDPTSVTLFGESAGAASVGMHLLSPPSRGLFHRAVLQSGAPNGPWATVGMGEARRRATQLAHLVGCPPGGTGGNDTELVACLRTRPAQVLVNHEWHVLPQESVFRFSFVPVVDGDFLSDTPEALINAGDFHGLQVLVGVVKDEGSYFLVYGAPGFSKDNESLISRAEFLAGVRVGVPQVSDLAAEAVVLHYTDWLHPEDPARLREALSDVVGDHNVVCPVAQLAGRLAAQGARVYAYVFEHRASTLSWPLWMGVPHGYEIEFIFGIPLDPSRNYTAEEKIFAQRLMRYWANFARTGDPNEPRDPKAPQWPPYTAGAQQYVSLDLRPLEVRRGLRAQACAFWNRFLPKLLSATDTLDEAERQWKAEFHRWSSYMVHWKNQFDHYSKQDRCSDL

A word on the IC50: it is the midpoint of a concentration-inhibition curve. A higher IC50 goes with lower potency. Take `C[C@@H]1CCC[C@H](C)N1S(=O)(=O)c1cc(Cl)ccc1Cl`: the concentration for half-maximal inhibition (IC50) at Acetylcholinesterase [1] amounted to 90 nM; against Acetylcholinesterase [2], 81 nM; on Acetylcholinesterase [4], 75 nM. Also, the Activity was determined as 4 s in the assay with Rattus norvegicus [3], 2 times in the assay on Rattus norvegicus [5], 0.8 s in the assay on Rattus norvegicus [7] and 16 s in the assay with Rattus norvegicus [8]. In addition, the outcome in the assay with Rattus norvegicus [6] was Active.

On to `C[C@@H]1CCC[C@H](C)N1S(=O)(=O)c1ccccc1[N+](=O)[O-]`, for which the values for the IC50 on Acetylcholinesterase [1], at Acetylcholinesterase [2] and against Acetylcholinesterase [4] were 185 nM, 180 nM and 195 nM, respectively. Moreover, the Activity with Rattus norvegicus [3] was found to be 5 s; with Rattus norvegicus [5] it was 2 times; with Rattus norvegicus [7] it was 0.9 s; with Rattus norvegicus [8] it was 17 s. Moreover, in the assay with Rattus norvegicus [6], the outcome was Active.

`C[C@@H]1CCC[C@H](C)N1S(=O)(=O)c1ccc([N+](=O)[O-])cc1`: the half-inhibitory concentration (IC50) on Acetylcholinesterase [1] was 1150 nM; against Acetylcholinesterase [2], 1210 nM; against Acetylcholinesterase [4], 1200 nM. The Activity came out at 9 s in the assay with Rattus norvegicus [3], 3 times in the assay on Rattus norvegicus [5], 7 s with Rattus norvegicus [7] and 34 s in the assay with Rattus norvegicus [8].

Take `Cc1ccc(S(=O)(=O)N2[C@H](C)CCC[C@@H]2C)cc1`: the IC50 against Acetylcholinesterase [1] came out at 368 nM; at Acetylcholinesterase [2], 365 nM; on Acetylcholinesterase [4] it was 362 nM. In addition, the Activity came out at 8 s with Rattus norvegicus [3], 4 times in the assay with Rattus norvegicus [5], 5 s in the assay with Rattus norvegicus [7] and 27 s in the assay on Rattus norvegicus [8].

`C[C@@H]1CCC[C@H](C)N1S(C)(=O)=O`: the IC50 came to 75 nM against Acetylcholinesterase [1], 90 nM at Acetylcholinesterase [2] and 85 nM on Acetylcholinesterase [4]. The Activity in the assay on Rattus norvegicus [3] turned out to be 4 s; in the assay on Rattus norvegicus [5] it was 2 times; with Rattus norvegicus [7], 0.7 s; with Rattus norvegicus [8] it was 20 s. Besides, in the assay on Rattus norvegicus [6], the result was Active.

Consider `C[C@@H]1CCC[C@H](C)N1S(=O)(=O)c1ccc(Cl)cc1`, for which the 50% inhibitory concentration (IC50) on Acetylcholinesterase [1] is 318 nM; against Acetylcholinesterase [2] it was 312 nM; on Acetylcholinesterase [4], 325 nM. Further, the Activity with Rattus norvegicus [3] is 8 s; with Rattus norvegicus [5], 3 times; with Rattus norvegicus [7], 5 s; in the assay on Rattus norvegicus [8] it was 25 s.

As for `C[C@@H]1CCC[C@H](C)N1S(=O)(=O)c1ccc(C(C)(C)C)cc1`, the half-maximal inhibitory concentration (IC50) stood at 458 nM against Acetylcholinesterase [1], 450 nM on Acetylcholinesterase [2] and 463 nM at Acetylcholinesterase [4]. Moreover, the Activity in the assay on Rattus norvegicus [3] was found to be 9 s; in the assay with Rattus norvegicus [5], 4 times; with Rattus norvegicus [7], 6 s; with Rattus norvegicus [8], 28 s.

Take `C[C@@H]1CCC[C@H](C)N1S(=O)(=O)c1ccccc1`: the values for the 50% inhibitory concentration (IC50) at Acetylcholinesterase [1], on Acetylcholinesterase [2] and against Acetylcholinesterase [4] were 392 nM, 388 nM and 362 nM, respectively. For the same compound, the Activity was determined as 7 s in the assay on Rattus norvegicus [3], 4 times in the assay on Rattus norvegicus [5], 4 s with Rattus norvegicus [7] and 26 s in the assay on Rattus norvegicus [8].

`C[C@@H]1CCC[C@H](C)N1S(=O)(=O)c1cccc([N+](=O)[O-])c1`: the IC50 is 192 nM at Acetylcholinesterase [1], 200 nM against Acetylcholinesterase [2] and 186 nM on Acetylcholinesterase [4]. Further, the Activity in the assay with Rattus norvegicus [3] came to 6 s; in the assay on Rattus norvegicus [5], 4 times; in the assay on Rattus norvegicus [7] it was 4 s; in the assay with Rattus norvegicus [8] it was 22 s. Also, in the assay on Rattus norvegicus [6], the result was Active.

For `CN(C)C(=O)Oc1cccc([N+](C)(C)C)c1` [NEOSTIGMINE BROMIDE], the figures for the IC50 against Acetylcholinesterase [2] and on Acetylcholinesterase [4] were 53 nM and 40 nM, respectively.

For the origin of these results see ChEMBL document CHEMBL1154069, “Active site directed docking studies: synthesis and pharmacological evaluation of cis-2,6-dimethyl piperidine sulfonamides as inhibitors of acetylcholinesterase” (Eur J Med Chem, 2009).
